The results in this text go back to ChEMBL document CHEMBL4334439, “Discovery, Optimization, and Target Identification of Novel Potent Broad-Spectrum Antiviral Inhibitors” (J Med Chem, 2019).

The term CC50 denotes the concentration giving 50% cytotoxicity. The term EC50 denotes the concentration giving half of the maximal effect. One may read the IC50 as the concentration that gives 50% inhibition.

Calls of active or inactive are those of the source. No cut-off for these calls is given here.

Data set [1] relates to Hepatitis C virus. Kind of data set: Antiviral activity against EGFP-fused HCV JFH-1 harboring K78E/E2-G451R/NS3-M260K/NS5A-T462I mutation infected in human Huh7.5.1 cells assessed as combination index after 2 days in presence of daclatasvir by qRT-PCR analysis. Format: functional, Hepacivirus hominis. The method in brief:
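In HCVcc-infected Huh7.5.1 cells (1×10^4/well, overnight, 37 °C), compound was given at various concentrations alone or with the named approved antiviral. After 2 days HCV RNA was quantified by qRT-PCR to derive the combination index.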
Background: Quantitative PCR measures a nucleic acid by following its amplification.

The subject of data set [2] is Hepatitis C virus. Put plainly: Antiviral activity against EGFP-fused HCV JFH-1 harboring K78E/E2-G451R/NS3-M260K/NS5A-T462I mutation infected in human Huh7.5.1 cells assessed as reduction in viral RNA level after 2 days in presence of ribavirin by qRT-PCR analysis. In kind it is functional, organism-based. As to conditions: Hepacivirus hominis. The method in brief:
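Huh7.5.1 cells at 1×10^4/well, grown overnight at 37 °C. HCVcc was mixed with serially diluted compound (top 30 or 6 μM), given alone or with the named drug, and added to the cells. Viral RNA was read by qRT-PCR after 2 days. EC50 is the concentration giving 50% RNA reduction.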

The nature of data set [3]: Cytotoxicity against African green monkey Vero cells infected with RSV assessed as decrease in cell viability after 48 hrs by WST1 assay. As to conditions: chlorocebus sabaeus. In kind it is cell-based. The method in brief:
(§1)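 Cells at 1×10^4/well, cultured overnight at 37 °C, were incubated 48 h with serially diluted compound. Viability was read by WST-1 absorbance (OD450/OD630).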

Data set [4] can be described thus: Cytotoxicity against human RD cells infected with EV71 assessed as decrease in cell viability after 48 hrs by WST1 assay. In kind it is cell-based. The method in brief:
(§2)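 Cells seeded at 1 × 10^4 per well and cultured overnight at 37 °C, then incubated 48 h with serially diluted compounds. Viability read with WST-1 reagent as absorbance at OD450/OD630.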
On the technique in general: Tetrazolium dyes change colour on reduction, which living cells bring about.

The nature of data set [5]: Selectivity index, ratio of CC50 for human Caco2 cells to EC50 for MERS-CoV infected in human Caco2 cells. The following applies: read-out: Ratio CC50/EC50. In kind it is toxicity, cell-based.
The subject of data set [6] is Enterovirus A71. Kind of data set: Antiviral activity against EV71 infected in human RD cells measured at 24 hrs post-infection by luciferase reporter gene assay. In kind it is functional, organism-based. The following applies: Enterovirus A. In outline: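 RD cells at 1×10^4/well, cultured overnight, were infected with EV71(FY)-Luc at MOI 1 and treated with compound immediately afterwards. Luminescence read-out; EC50 is 50% signal reduction.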
For orientation: Reporter assays use an easily measured gene product as a stand-in for the process of interest.

For data set [7], the system named is Hepatitis C virus. Kind of data set: Antiviral activity against HCV infected in human Huh7.5.1 cells assessed as decrease in viral infection in presence of uridine. In kind it is functional, organism-based, Hepacivirus hominis. The following applies: Huh-7.5.1. The method in brief: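 HCV antiviral EC50 in Huh7.5.1 cells was measured with 0.5 mM uridine supplemented, and compared with the EC50 obtained without uridine.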

A short description of data set [8]: Inhibition of C-terminal 6-His tagged recombinant human DHODH N-terminal domain delta29 mutant expressed in Escherichia coli BL21(DE3) using dihydroorotate as substrate measured every 30 secs for 6 mins by DCIP dye based assay. The method in brief:
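Enzyme purified by HisTrap then size exclusion. Reaction started with 500 μM dihydroorotate. DCIP decrease read at 600 nm. Inhibition = (1 − Vi/V0) × 100. IC50 from 8–9 concentrations in triplicate by sigmoidal fit.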

Data set [9] is described as follows: Cytotoxicity against African green monkey Vero cells infected with SFTSV measured after 48 hrs by WST1 assay. Format: cell-based. The following applies: chlorocebus sabaeus. The method in brief:
as §1

The target of data set [10] is T1, Membrane protein MLC1 (Homo sapiens) (UniProt Q15049).
T1 sequence (whole entry): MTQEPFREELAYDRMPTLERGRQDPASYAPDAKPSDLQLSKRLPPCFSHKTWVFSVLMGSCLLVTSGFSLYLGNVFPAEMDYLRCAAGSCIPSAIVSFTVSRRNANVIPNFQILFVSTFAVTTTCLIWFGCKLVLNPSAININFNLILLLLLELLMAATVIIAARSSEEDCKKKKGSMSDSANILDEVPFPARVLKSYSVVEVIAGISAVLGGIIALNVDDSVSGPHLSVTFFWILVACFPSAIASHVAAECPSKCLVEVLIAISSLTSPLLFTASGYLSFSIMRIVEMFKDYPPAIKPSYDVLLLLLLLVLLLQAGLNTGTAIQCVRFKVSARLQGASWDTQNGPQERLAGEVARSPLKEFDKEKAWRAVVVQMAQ
Put plainly: Binding affinity to MLC1 in human Huh7.5.1 cell lysate infected with HCV at 0.1 to 10 uM incubated for 1 hr followed by 10000 mJ/cm2 UV irradiation for 10 mins and subsequent addition of biotin-N3 measured after 1 hr by ABPP Gel-based by LC/MS/MS analysis. Format: subcellular.

Data set [11] deals with Hepatitis C virus. Kind of data set: Antiviral activity against GFP-fused HCV JFH-1 harboring K78E/E2-G451R/NS3-M260K/NS5A-T462I mutant infected in human Huh7.5.1 cells assessed as reduction in viral infection preincubated for 2 hrs followed by viral infection and measured after 48 hrs by epifluorescence microscopic analysis. As to conditions: Hepacivirus hominis. Format: functional, organism-based. The method in brief: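 Huh7.5.1 cells at 3×10^4/well, cultured overnight at 37 °C in 5% CO2, were pretreated 2 h with compound over 0.0004–0.05 μM. Cells were then infected with HCV-GFP at MOI 1, and GFP expression was imaged by epifluorescence microscopy at 48 hpi.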

Data set [12] concerns Hepatitis C virus. Put plainly: Antiviral activity against HCV JFH-1 pseudotyped viral particle infected in HEK293T cells cotransfected with pCDN3.1-JFH1-cE1E2 plasmid encoding envelope with full length JFH1 and pNL4-3R-E-luciferase construct by luciferase reporter gene assay. Format: functional, organism-based, Hepacivirus hominis. The following applies: JFH-1, HEK-293T. In outline:
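HCVpp came from HEK293T co-transfected with the JFH1 E1E2 plasmid and pNL4-3R-E-luciferase. Supernatant was harvested at 48 h, filtered and luciferase-standardised for input. Virus was mixed with serially diluted compound (top 30 or 6 μM) and added to cells. Luminescence was read; EC50 is 50% signal reduction.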

A short description of data set [13]: Cytotoxicity against human Huh7.5.1 cells infected with ZIKV assessed as decrease in cell viability after 48 hrs by WST1 assay. In kind it is cell-based. In outline:
as §2

The target of data set [14] is Inosine-5'-monophosphate dehydrogenase 2 (Homo sapiens) (UniProt P12268). Put plainly: Binding affinity to IMPDH2 (unknown origin).
Chain of Inosine-5'-monophosphate dehydrogenase 2 (Homo sapiens) (P12268 2-514 limits assumed): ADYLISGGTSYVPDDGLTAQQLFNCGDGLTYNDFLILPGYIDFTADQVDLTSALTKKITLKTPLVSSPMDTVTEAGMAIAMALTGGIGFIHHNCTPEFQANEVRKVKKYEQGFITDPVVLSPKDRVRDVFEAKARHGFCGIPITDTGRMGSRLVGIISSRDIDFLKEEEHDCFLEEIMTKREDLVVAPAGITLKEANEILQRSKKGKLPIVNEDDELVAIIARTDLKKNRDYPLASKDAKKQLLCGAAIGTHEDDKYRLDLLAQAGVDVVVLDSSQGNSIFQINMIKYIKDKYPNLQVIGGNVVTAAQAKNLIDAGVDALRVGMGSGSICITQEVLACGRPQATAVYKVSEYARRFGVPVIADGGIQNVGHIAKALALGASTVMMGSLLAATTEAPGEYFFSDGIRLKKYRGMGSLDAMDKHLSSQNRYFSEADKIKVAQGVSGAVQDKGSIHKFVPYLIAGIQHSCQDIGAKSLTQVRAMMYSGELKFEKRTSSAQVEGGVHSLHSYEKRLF

Consider `CCN(CC)c1ccc(Oc2ccc(-c3[nH]c4cccc(F)c4c(=O)c3C)cc2F)cc1`, for which the CI entry in [1] is reported as “>=10 - 50”. Moreover, the Activity result in data set [2] and in data set [11] was “Dose-dependent effect” throughout. Further, the CC50 at 48 h in [3], in data set [4], in [9] and in [13] was over 2500 nM throughout. In [5], the selectivity ratio is over 7.5. Besides, the EC50 was 4 nM in data set [6], 2800 nM in data set [7] and over 50000 nM in data set [12]. For the same compound, in data set [8], the IC50 amounted to 60 nM. In data set [10], the outcome was Active. Also, the result in [14] was inactive.
